High-throughput results as filed in PubChem.
Rows were chosen to be rich in hits. Some 5% of all compounds tested hit in one or more screens of this group.
Beta cell apopt: blocks beta cell apoptosis; INS-1E cytokine-induced death, ATP luminescence, 48 h; percent of positive-control rescue, neutral wells zero; protection from apoptosis, % (test concentration not listed); 300,000 compounds, 0.8% hits; AID 435005;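 active means Every replicate reaches about 75%, or at least half do and their mean reaches it too, limit read from the data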;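 further: 0% = cytokine-treated negative control wells and 100% = positive control rescue; higher means more ATP so stronger rescue from cytokine killing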
UPR CHOP act: apoptotic UPR (CHOP) activation. CHO-CHOP luciferase reporter, luminescence; percent of tunicamycin response over DMSO baseline. activation, % at 10 µM. 330,000 compounds, 0.34% hits. AID 449763;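 active means at 10 µM dose, activation of 40% or more, normalized to positive control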;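 further: 100% = tunicamycin at 10 µg/mL and 0% = DMSO alone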
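Dosing – one dose, 10 µM in 0.5% DMSO · System – CHO-CHOP cells, stable luciferase reporter of PERK-eIF2a-CHOP signalling · Input – 500 cells/well · Control set – tunicamycin 10 µg/mL final as positive, DMSO-only wells as negative · Timing – 6 h compound treatment, 37 °C · Measure – % activation vs tunicamycin · Technique – luminescence read with Steady-Glo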
Mdm2-MdmX inh: inhibitors of human Mdm2/MdmX interaction. inhibition, % at 8 µM. SaOS-2 split-luciferase Mdm2/MdmX complementation, luminescence. O15151+Q00987. 330,000 compounds, 3% hits;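 active means inhibition of at least 50% at 8 µM in the primary screen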
Target sequence (O15151 whole entry, looked up): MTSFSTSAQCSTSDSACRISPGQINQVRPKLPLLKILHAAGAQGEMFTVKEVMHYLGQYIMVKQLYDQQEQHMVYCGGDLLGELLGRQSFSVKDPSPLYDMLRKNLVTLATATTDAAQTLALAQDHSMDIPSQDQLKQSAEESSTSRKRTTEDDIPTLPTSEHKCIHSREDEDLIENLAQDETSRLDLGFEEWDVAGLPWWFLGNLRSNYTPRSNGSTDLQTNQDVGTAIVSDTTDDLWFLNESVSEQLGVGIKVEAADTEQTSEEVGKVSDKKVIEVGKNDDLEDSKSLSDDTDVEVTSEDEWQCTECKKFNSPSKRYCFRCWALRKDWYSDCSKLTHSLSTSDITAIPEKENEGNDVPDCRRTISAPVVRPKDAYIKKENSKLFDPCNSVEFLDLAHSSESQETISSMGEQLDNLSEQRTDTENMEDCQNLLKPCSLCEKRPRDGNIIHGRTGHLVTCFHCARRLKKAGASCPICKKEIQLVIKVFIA
Target sequence (Q00987 whole entry, looked up): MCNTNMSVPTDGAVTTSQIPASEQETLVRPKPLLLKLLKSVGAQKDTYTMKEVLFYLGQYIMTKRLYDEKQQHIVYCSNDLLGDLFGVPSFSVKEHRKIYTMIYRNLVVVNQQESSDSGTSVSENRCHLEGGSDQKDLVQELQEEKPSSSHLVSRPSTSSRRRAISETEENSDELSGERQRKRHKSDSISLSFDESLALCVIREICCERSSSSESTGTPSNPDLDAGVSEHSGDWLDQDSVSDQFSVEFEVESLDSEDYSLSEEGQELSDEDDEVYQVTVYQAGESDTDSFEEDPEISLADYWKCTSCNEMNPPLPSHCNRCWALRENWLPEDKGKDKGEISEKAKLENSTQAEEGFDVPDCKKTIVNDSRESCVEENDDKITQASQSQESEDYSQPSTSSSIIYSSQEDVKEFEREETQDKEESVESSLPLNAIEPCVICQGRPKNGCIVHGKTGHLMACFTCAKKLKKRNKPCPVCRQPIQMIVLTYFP
CSC inhib: cancer stem cell inhibition; 300,000 compounds, 1.1% hits; cancer stem cell-like cells viability, luminescence; inhibition, % at 7.5 µM; in the data active means inhibition above about 75%; tested in HMLE shEcad cells
T cruzi repl: blocks replication of Trypanosoma cruzi | T. cruzi beta-gal in NIH3T3, luminescence, 90 h | inhibition, % (no concentration beside the values) | 300,000 compounds, 1.4% hits | AID 1885;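 active means mean inhibition across valid replicates above about 55%, limit read from the data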;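 further: signal also drops with host cell toxicity which is not excluded here; 0% = plate median of DMSO wells and 100% = zero luminescence signal; higher percent means less beta-gal luminescence so fewer parasites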
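Material: NIH/3T3 host cells with β-galactosidase reporter T. cruzi; Input: 5,000 host fibroblasts per well; Medium: DMEM, 2% fetal bovine serum; Compound: 50 nL DMSO compound solution per well; Schedule: 3 h host attachment, then at least 90 h co-culture; Detection: luminescent β-galactosidase signal after 60 min lysis.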
UPR XBP1 act: activators of adaptive arm of unfolded protein response (XBP1). 330,000 compounds, 0.33% hits. activation, % at 20 µM. CHO-XBP1 luciferase reporter, IRE1-XBP1 UPR activation, luminescence; percent of tunicamycin response, DMSO as zero;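 active means versus positive control, 20 µM dose yields 30% or more activation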;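 further: 100% = tunicamycin at 10 µg/mL and 0% = DMSO only wells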
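Signal: luciferase luminescence; Assay system: CHO-XBP1 luciferase reporter cells; Amount: one thousand reporter cells per well; Dosing: 20 µM single concentration, DMSO 1%; Benchmarks: high control tunicamycin 10 µg/mL final, low control DMSO vehicle only; Schedule: 6 h compound exposure at 37 °C, 5% CO2; Evaluation: percent activation relative to tunicamycin reference.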
Active calls of the source: *; · = not tested or not shown.

SMILES	Beta cell apopt	UPR CHOP act	Mdm2-MdmX inh	CSC inhib	T cruzi repl	UPR XBP1 act
O=C(/C=C/c1ccc2c(c1)OCO2)Nc1cccnc1	-3	3	-101	83*	2	-3
O=C(NC1CCCC1)C(c1ccncc1)N(Cc1ccccc1)C(=O)c1ccc(-c2ccccc2)[nH]1 (centres undefined)	·	4	19	15	61*	1
CCCc1[nH]c2ccc(C#N)cc2c1CCC	-4	1	34	82*	39	0
COCCNC(=O)CN(CCc1ccccc1)S(=O)(=O)c1ccc(Br)cc1	-3	-2	0	-4	-6	-5
Cn1c(=O)n(Cc2ccc(F)cc2)c(=O)c2c1nc1n2CCCN1C1CCCCC1	11	-3	43	78*	34	0
Oc1c(Br)cc2oc3c(c2c1CNCc1ccccc1)CCCC3	-2	-1	-21	-1	-9	4
COCCCNC(=S)N/N=C/c1cccc(OC)c1O	88*	17	34	2	·	4
COc1cc2c(-c3ccccc3)c(C)oc2cc1/C=N/NC(N)=S	5	11	46	13	89*	9
Cc1nc(C)c(C(=O)O)c(-c2cccs2)c1C(=O)O	-3	1	6	6	-6	-2
Cc1cc(NC(=O)c2nn(C)c(C)c2Br)no1	-2	3	9	4	-15	1
Cc1cccc2nc(CNC(=O)CC3C(=O)NCCN3Cc3cccc(F)c3)cn12 (centres undefined)	-5	0	2	18	58*	-2
Cc1ccc(-c2ccc(/C=N/NC(N)=S)o2)cc1	-7	6	-4	25	13	9
CC1CCN(CC(O)Cn2c3ccccc3c3ccccc32)CC1 (centres undefined)	-1	0	20	1	-24	-4
CCCN(CCC)CCCNC(=O)C1CCC(CNS(=O)(=O)c2cccc3nsnc23)CC1 (centres undefined)	-5	-2	-5	-4	6	-3
COCCNC(=O)c1cc(OC)c(OC)cc1[N+](=O)[O-]	-4	-1	-14	-13	-8	-2
O=C(NCc1ccncc1)c1cccc(S(=O)(=O)NCc2ccccc2)c1	-2	2	27	-19	-2	-4
Cc1sc(NC(=O)c2ccco2)c(CN2CCN(Cc3ccccc3)CC2)c1C	-5	0	19	-11	59*	-2
COc1ccccc1NC(=O)/C=C1\SCC(=O)N1C	0	-1	6	-3	71*	4
Cc1ccc(C)c(S(=O)(=O)N2CCN(CC(=O)NC(=O)NCc3ccccc3)CC2)c1	-3	-3	17	-24	56*	1
CC(=O)Oc1c(S(=O)(=O)c2ccc(C)cc2)c(C)nn1-c1ccccc1	·	-1	11	-8	5	-7
Clc1ccc(C[n+]2cc(-c3ccccc3)n3c2CCCCC3)c(Cl)c1	48	-1	37	1	55*	-2
COC(=O)c1ccccc1NC(=O)CCn1c(=O)oc2ccccc21	1	-1	-3	-19	2	-1
Cc1ccc(S(=O)(=O)c2nc(NCc3ccc4c(c3)OCO4)sc2Cl)cc1	-2	1	17	-4	61*	-2
CS(=O)(=O)c1ccc2nc(NC(=O)Cc3ccccc3)sc2c1	·	5	-27	-12	-3	6
Cc1nc2nc(C)c(CCC(=O)N3CCOCC3)c(C)n2n1	0	0	22	-1	-2	0
SMILES	Beta cell apopt	UPR CHOP act	Mdm2-MdmX inh	CSC inhib	T cruzi repl	UPR XBP1 act
O=C(NC1CCCCC1)C(c1ccc(F)cc1)N(C(=O)Cc1ccsc1)c1ccc(F)cc1 (centres undefined)	-5	-2	5	-14	74*	-3
COc1ccc2nc(Nc3ccc4c(c3)OCO4)sc2c1	10	7	21	-4	4	4
CCOC(=O)C1=C(c2ccccc2)ON(C)C1c1ccccc1 (centres undefined)	-8	2	-2	2	0	-1
Cc1ccc(C)c(Cc2c(C)nc3c(C(=O)NCc4ccc5c(c4)OCO5)cnn3c2C)c1	11	2	10	78*	68*	0
CCOC(=O)N1CCN(c2ncnc3c2[nH]c2ccc(F)cc23)CC1	76*	4	5	3	0	2
CCOC(=O)C1=C(C)N(CCCC(=O)O)C(=O)NC1c1ccccc1Cl (centres undefined)	-3	2	9	-15	2	-1
CCOC(=O)c1c(C)[nH]c(C(=O)OCC(=O)NC(C)(C)C)c1C	86*	0	21	-11	1	-1
CCOC(=O)/C(=N\Nc1ccccc1Cl)N1CCN(c2ccccc2OC)CC1	3	1	11	41	67*	0
Cc1ccc(C)c(N2CCN(C(=O)C34CC5CC(C3)CC(n3nnc(C)n3)(C5)C4)CC2)c1	2	1	47	-5	41	1
C/C(=N/NC(=O)CCCOc1ccc(Cl)cc1Cl)c1ccc(C)o1	1	-1	25	8	10	1
O=C(/C=C/c1ccc2c(c1)OCO2)NCCSCc1c(Cl)cccc1Cl	-1	0	39	98*	15	-4
CCOC(=O)c1c(NC(=O)C2COc3ccccc3O2)sc(C(C)=O)c1C (centres undefined)	12	4	16	0	-13	-5
Cn1nc(C(=O)Nc2ccc(S(=O)(=O)N3CCCCC3)cc2)c2ccccc2c1=O	5	-2	35	9	11	-5
COc1cc(S(=O)(=O)N2CCCCCC2)c(OC)cc1Br	-14	-4	11	79*	12	-1
CCc1ccc(C(=O)NNc2ccc(Cl)cc2)cc1	29	3	1	99*	28	1
O=C(O)CCS(=O)(=O)c1ccccc1Cl	-5	-1	-9	-10	-6	-2
Cc1cc(C)c(OCCCNCc2ccccc2)c(Br)c1	-2	2	16	25	20	-2
COc1ccccc1CCC(=O)Nc1ncc(C)s1	0	1	-18	13	3	3
C=CCc1c(C)nc(C)nc1N/N=C/c1ccc(N(C)C)cc1	100*	0	0	9	-26	-4
O=C(NCCN1CCCOC1=O)C(=O)NCCN1CCCOC1=O	-5	-2	16	-12	-2	-2
